Measured values: publication PMC6407133 (Journal of the American Chemical Society, 2018)
Like-named read-outs stand apart in the source and are kept apart here.

Key:
[1] = test system: non-confluent human foreskin fibroblast (HFF) cells; assay: Cell viability assay in mammalian cells; format: cell-based; conditions: non-confluent HFFs
Summary of the method: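 Nontransformed primary human foreskin fibroblasts, Mycoplasma-tested, seeded nonconfluent at 2500 cells/well less than 24 h before dosing. Test compound dose–response dilutions in media applied for 1 h (then washed out) or 72 h. Viability read by CellTiter-Blue. EC50 values are the mean of n = 9 cultures from three independent experiments run in triplicate.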

P. berghei = assay: Plasmodium berghei mouse model of infection; format: in vivo; conditions: CD1 mice, 50 mg/kg once daily for 4 days, intravenous
P. falciparum W2 = assay: P. falciparum replication assay; format: cell-based, Plasmodium falciparum; conditions: read-out: 72 h EC50 Pf; 72 h treatment, no washout; P. falciparum W2 ring stage

For CC(C)C[C@@H](/C=C/S(C)(=O)=O)NC(=O)[C@H](CC(C)C)NC(=O)[C@H](Cc1c[nH]c2ccccc12)NC(=O)CN1CCOCC1 [WLL-vs], the EC50 ([1]; read-out: 1 h EC50 HFF, 1 h treatment) was 65500 ± 15200 nM, the EC50 ([1]; read-out: 72 h EC50 HFF, 72 h treatment) was 1520 ± 410 nM and the “reduction of parasites on day 4” value (P. berghei) was 98%. For the same compound, the EC50 (P. falciparum W2) was 15 ± 5 nM.
